Experimental findings from ChEMBL document CHEMBL1129442, “Synthesis and structure-activity relationship of pyrazolo[3,4-d]pyrimidines: potent and selective adenosine A1 receptor antagonists” (J Med Chem, 1996) are described below.

For one experiment, the target named is T1, Adenosine receptor A1 (Rattus norvegicus, UniProt P25099).
T1 sequence (P25099 whole entry): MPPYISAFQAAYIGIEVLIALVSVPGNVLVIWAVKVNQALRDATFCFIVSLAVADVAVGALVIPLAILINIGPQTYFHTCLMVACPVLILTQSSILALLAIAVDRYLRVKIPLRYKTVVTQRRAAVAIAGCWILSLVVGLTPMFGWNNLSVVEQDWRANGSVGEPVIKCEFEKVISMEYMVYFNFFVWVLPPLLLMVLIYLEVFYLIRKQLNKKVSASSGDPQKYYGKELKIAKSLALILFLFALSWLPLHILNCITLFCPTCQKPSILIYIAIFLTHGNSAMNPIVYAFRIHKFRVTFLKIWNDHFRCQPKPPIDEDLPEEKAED
Put plainly: Displacement of [3H]N6-PIA from Adenosine A1 receptor from rat whole brain. Put shortly:
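Rat whole-brain membranes (100 µg, pretreated with 0.1 U/mg adenosine deaminase, 10 min, 37 °C) incubated 90 min at 25 °C with 1 nM (R)-[3H]-N6-PIA in 50 mM Tris-HCl pH 7.4. Test compound given at ≥12 concentrations, final Me2SO 1%, 2% or 5%. Nonspecific binding defined with 10 µM 2-chloroadenosine. Bound ligand collected by filtration on glass fiber filters. Ki derived from IC50 via Cheng-Prusoff (Kd 1 nM). At least two experiments in duplicate, mean ± SEM.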
For orientation: In a radioligand displacement assay an active substance lowers the binding of a labelled ligand.

The target in experiment [1] is Adenosine receptor A2a (Rattus norvegicus) (UniProt P30543). The experiment can be described thus: Percent inhibition of [3H]CGS-21680 binding to Adenosine A2A receptor rat striatal membranes. It is filed as cell membranes. The note with it: Membrane, concentration not given here.
Chain of Adenosine receptor A2a (Rattus norvegicus) (P30543 whole entry): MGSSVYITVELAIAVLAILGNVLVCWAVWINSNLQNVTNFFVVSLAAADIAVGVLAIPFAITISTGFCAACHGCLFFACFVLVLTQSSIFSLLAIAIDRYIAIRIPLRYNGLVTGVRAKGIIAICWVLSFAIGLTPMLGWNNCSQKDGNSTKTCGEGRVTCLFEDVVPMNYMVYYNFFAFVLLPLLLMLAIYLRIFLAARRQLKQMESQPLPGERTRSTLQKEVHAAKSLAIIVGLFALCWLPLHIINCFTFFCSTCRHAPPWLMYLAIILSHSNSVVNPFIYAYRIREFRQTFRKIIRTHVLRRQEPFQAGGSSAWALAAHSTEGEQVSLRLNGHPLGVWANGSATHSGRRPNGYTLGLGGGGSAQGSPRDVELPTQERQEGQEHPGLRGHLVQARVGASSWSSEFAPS
In experiment [2] the target is Adenosine receptors; A1 & A2a (Rattus norvegicus) (UniProt P25099+P30543). The experiment can be described thus: Ratio of Binding Constants for adenosine A2A and A1 receptors. It is filed as protein assay.
Chain of Adenosine receptors; A1 & A2a (Rattus norvegicus) (P30543 whole entry, looked up, one chain of several): as the sequence (P30543 whole entry) above
Another experiment has as its target Adenosine receptor A2a (Rattus norvegicus, UniProt P30543). The experiment can be described thus: Inhibition of [3H]CGS-21680 binding to Adenosine A2A receptor of rat striatal membranes. It is filed as cell membranes, Membrane. In a few lines:
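Rat striatal membranes (150 µg, adenosine deaminase-pretreated) incubated 120 min at 25 °C with 5 nM [3H]CGS 21680 in 50 mM Tris-HCl, 10 mM MgCl2, pH 7.4. Test compound given at ≥12 concentrations, final Me2SO 1%, 2% or 5%. Nonspecific binding defined with 20 µM 2-chloroadenosine. Bound ligand filtered as for the A1 assay. Ki derived from IC50 via Cheng-Prusoff (Kd 14.9 nM). At least two experiments in duplicate, mean ± SEM.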

pKi: −log10 of the molar value.

Chain of Adenosine receptor A2a (P30543 whole entry): as above

Compound `CCCCC(Sc1nc(S)c2cnn(-c3ccccc3)c2n1)C(N)=O` (centres undefined) had a pKi on Adenosine receptor A1 of 7.43. Also, the inhibition in experiment [1] turned out to be 52%. In experiment [2], the Ratio was over 270.
At Adenosine receptor A1, `CC(C)C(Sc1nc2c(cnn2-c2ccccc2)c(=S)[nH]1)C(N)=O` (centres undefined) gave a pKi of 6.59.
As for `CCC(Sc1nc(N)c2cnn(-c3ccccc3)c2n1)C(N)=O` (centres undefined), the pKi at Adenosine receptor A1 is 8.81; on Adenosine receptor A2a it was 7.35. The Ratio in experiment [2] came to 29.
Take `CC(C)C(Sc1nc(N)c2cnn(-c3ccccc3)c2n1)C(N)=O` (centres undefined): the pKi at Adenosine receptor A1 was 8.56; at Adenosine receptor A2a, 6.83. Besides, in experiment [2], the Ratio was determined as 54.
With `CCCCC(Sc1nc(NC)c2cnn(-c3ccccc3)c2n1)C(N)=O` (centres undefined), the pKi is 9.13 on Adenosine receptor A1 and 6.61 at Adenosine receptor A2a. Moreover, the Ratio in experiment [2] came to 332.
`CCCCC(Sc1nc(N)c2cnn(-c3ccccc3)c2n1)C(N)=O` (centres undefined): the values for the pKi on Adenosine receptor A1 and at Adenosine receptor A2a were 9.03 and 7.05, respectively. Further, the Ratio in experiment [2] came to 94.
Consider `CCCC(Sc1nc2c(cnn2-c2ccccc2)c(=S)[nH]1)C(N)=O` (centres undefined), for which the figures for the pKi on Adenosine receptor A1 and at Adenosine receptor A2a were 7.25 and 5.35, respectively.
The compound `CC(C)C(Sc1nc(S)c2cnn(-c3ccccc3)c2n1)C(N)=O` (centres undefined) showed an inhibition in experiment [1] of 44%. In addition, the Ratio in experiment [2] was over 78.
As for `CCC(Sc1nc(S)c2cnn(-c3ccccc3)c2n1)C(N)=O` (centres undefined), the Ratio in experiment [2] worked out at 56.
In the case of `CCCC(Sc1nc(SC)c2cnn(-c3ccccc3)c2n1)C(N)=O` (centres undefined), the pKi was 8.12 at Adenosine receptor A1 and 5.36 on Adenosine receptor A2a. The Ratio in experiment [2] was determined as 580.
`CCCCC(Sc1nc(SC)c2cnn(-c3ccccc3)c2n1)C(N)=O` (centres undefined) had a pKi at Adenosine receptor A1 of 8.17. In experiment [1], this compound had an inhibition of 12%. The Ratio in experiment [2] is over 5900.
As for `CCC(Sc1nc(SC)c2cnn(-c3ccccc3)c2n1)C(N)=O` (centres undefined), the pKi at Adenosine receptor A1 was 8.08; on Adenosine receptor A2a, 6.10. Also, in experiment [2], the Ratio was determined as 95.
On Adenosine receptor A1, `CSc1nc(SC(C(N)=O)C(C)C)nc2c1cnn2-c1ccccc1` (centres undefined) had a pKi of 7.80. For the same compound, the inhibition in experiment [1] came out at 37%. Also, the Ratio in experiment [2] was over 1300.
On to `CCCC(Sc1nc(S)c2cnn(-c3ccccc3)c2n1)C(N)=O` (centres undefined), for which the Ratio in experiment [2] came to 79.
Regarding `CCCC(Sc1nc(N)c2cnn(-c3ccccc3)c2n1)C(N)=O` (centres undefined), the pKi at Adenosine receptor A1 was 8.97; at Adenosine receptor A2a, 7.45. Moreover, the Ratio in experiment [2] was determined as 33.
Regarding `CCC(Sc1nc2c(cnn2-c2ccccc2)c(=S)[nH]1)C(N)=O` (centres undefined), the pKi on Adenosine receptor A1 was 6.81; on Adenosine receptor A2a, 5.06.

As usually defined, the pKi is the negative decadic logarithm of the Ki, by convention in mol/L. Read a low pKi as a large Ki. Broadly, the inhibition is the percentage by which the read-out fell short of the control. Read a low inhibition as a response near the control.
